Test results published in ChEMBL document CHEMBL1126315, “Pyrrolobenzodiazepines and related systems. 2. Synthesis and biological properties of isonoraptazepine derivatives” (1992).

Key:
Assay type in all cases: functional
Mus musculus [1] = experiment: Rotation number in mice was determined at 12 minutes after a dose of 10 mg/Kg
Method in brief: (§1)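 Nomura water-wheel test: Swiss inbred mice (5 male, 5 female per group) dosed ip in 1% Tween 80, placed in a water tank with central wheel 1 h later. Wheel rotations counted by photointerrupter on the shaft, read at 9, 12 and 15 min. Mean ± SD vs vehicle controls.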

Mus musculus [2] = experiment: Compound was tested for total number of falls in 100 seconds after intraperitoneal administration of 37.5 mg/Kg in mice by rotarod test
Method in brief: (§2)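 Mice (Swiss inbred, 5 male + 5 female per group) dosed ip in 1% Tween 80; Rota-Rod motor coordination assessed 80 min later. Falls counted over a 100 s observation period. Mean ± SEM vs vehicle controls, Dunnett t test.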

Mus musculus [3] = experiment: Rotation number in mice was determined at 9 minutes after a dose of 10 mg/Kg; method in brief: as §1
Mus musculus [4] = experiment: Compound was tested for myorelaxant action (time in seconds on the horizontal wire with forelegs) after intraperitoneal administration of 37.5 mg/Kg in mice by traction test
Method in brief: (§3)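 Traction test on Swiss inbred mice, 10 per group (5 male, 5 female), dosed ip in 1% Tween 80; run 70 min after dosing. Time for animals to place hind legs on horizontal wire recorded in seconds. Mean ± SEM vs vehicle-treated controls, Dunnett t test.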

Mus musculus [5] = experiment: Compound was tested for total number of movements in 5 minutes after intraperitoneal administration of 37.5 mg/Kg in mice
Method in brief: (§4)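 Open-field spontaneous activity 60 min after ip dosing in 1% Tween 80; Swiss inbred mice, 10 per group (5 male, 5 female), placed singly in 19 × 25 cm cages and monitored continuously for 5 min. Total movements as mean ± SEM vs vehicle controls.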

Mus musculus [6] = experiment: Rotation number in mice was determined at 15 minutes after a dose of 10 mg/Kg; method in brief: as §1
Mus musculus [7] = experiment: Total number of movements in 5 minutes after intraperitoneal administration of 75 mg/Kg in mice; method in brief: as §4
Mus musculus [8] = experiment: Total number of falls in 100 seconds after intraperitoneal administration of 75 mg/Kg in mice by rotarod test; method in brief: as §2
Mus musculus [9] = experiment: Myorelaxant action (time in seconds on the horizontal wire with forelegs) after intraperitoneal administration of 75 mg/Kg in mice by traction test; method in brief: as §3
Mus musculus [10] = experiment: Total number of explored holes in 5 minutes after intraperitoneal administration of 75 mg/Kg in mice
Method in brief: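 Hole-board exploration at 65 min after ip dosing (1% Tween 80 vehicle) in Swiss inbred mice, 10 per group (5 male, 5 female). Holes explored counted by infrared detector below the hole lines over 5 min. Mean ± SEM vs vehicle controls, Dunnett t test.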

Mus musculus [11] = experiment: Writhing number was determined against clonidine induced analgesia by the compound at an intraperitoneal dose of 10 mg/Kg in mice
Mus musculus [12] = experiment: Compound at an intraperitoneal dose of 10 mg/Kg was tested for the inhibition of abdominal constriction in mice; conditions: Abdomen, ip
Method in brief: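 Swiss inbred mice (25 ± 3 g), 10 per group (5 male, 5 female), given compound ip in 1% Tween 80. Clonidine 0.1 mg/kg po 30 min later, then phenylquinone 3.75 mg/kg ip in 5% aqueous ethanol 20 min after that. Writhing counted by observer over 10 min starting 5 min post-injection; % inhibition relative to controls.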

Mus musculus [13] = experiment: Rotation number in mice was determined at 12 minutes after a dose of 5 mg/Kg
Method in brief: (§5)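 Nomura water-wheel test in Swiss inbred mice (25 ± 3 g), groups of 10 (5 male, 5 female). Drug given ip in 1% Tween 80, single dose. Mouse placed in a water tank with a central wheel 1 h after dosing. Wheel rotations counted by photointerrupter, read at 9, 12 and 15 min. Mean ± SD versus vehicle controls.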

Mus musculus [14] = experiment: Rotation number in mice was determined at 15 minutes after a dose of 2.5 mg/Kg; method in brief: as §5
Mus musculus [15] = experiment: Rotation number in mice was determined at 9 minutes after a dose of 5 mg/Kg; method in brief: as §5
Mus musculus [16] = experiment: Rotation number in mice was determined at 12 minutes after a dose of 2.5 mg/Kg; method in brief: as §5
Mus musculus [17] = experiment: Compound was tested for total number of falls in 100 seconds after intraperitoneal administration of 10 mg/Kg in mice by rotarod test
Method in brief: (§6)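 Swiss inbred mice (25 ± 3 g), groups of 10 (5 male, 5 female), given drug ip in 1% Tween 80; vehicle-treated controls. Single sequence per animal: open-field movements counted over 5 min at 60 min, hole-board explorations (infrared counting, 5 min) at 65 min, traction-test wire time at 70 min, Rota-Rod falls over 100 s at 80 min. Mean ± SEM, Dunnett t test.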

Mus musculus [18] = experiment: Compound was tested for myorelaxant action (time in seconds on the horizontal wire with forelegs) after intraperitoneal administration of 10 mg/Kg in mice by traction test; method in brief: as §6
Mus musculus [19] = experiment: Rotation number in mice was determined at 9 minutes after a dose of 2.5 mg/Kg; method in brief: as §5
Mus musculus [20] = experiment: Rotation number in mice was determined at 15 minutes after a dose of 5 mg/Kg; method in brief: as §5
Mus musculus [21] = experiment: Compound was tested for total number of movements in 5 minutes after intraperitoneal administration of 10 mg/Kg in mice; method in brief: as §6
Mus musculus [22] = experiment: Compound was tested for total number of explored holes in 5 minutes after intraperitoneal administration of 10 mg/Kg in mice; method in brief: as §6

Row | Structure (SMILES) | Rotation number (Mus musculus [1]) | Rotation number (Mus musculus [3]) | Rotation number (Mus musculus [6]) | Spontaneous motor activity (Mus musculus [7]) | Activity (Mus musculus [8]) | Time (Mus musculus [9]) [s] | Exploratory activity (Mus musculus [10]) | also measured
1 | c1ccc2c(c1)CN1CCNCC1c1cccn1-2 (stereo unspecified) | 10 | 17 | 12 |  |  |  |  | Activity (Mus musculus [2]): 3; Time (Mus musculus [4]): 4.9 s; Spontaneous motor activity (Mus musculus [5]): 111
2 | O=C1CNCC2c3cccn3-c3ccccc3CN12 (stereo unspecified) | 17 | 15 | 10 |  |  |  |  | 
3 | CN1CCN2Cc3ccccc3-n3cccc3C2C1 (stereo unspecified) | 16 | 21 | 11 | 96 | 5 | 4.4 | 3.8 | 
4 | O=C1CN(Cc2ccc(F)cc2)CC2c3cccn3-c3ccccc3CN12 (stereo unspecified) |  |  |  | 178 | 1.8 | 4.2 | 6 | 
5 | CN1CC(=O)N2Cc3ccccc3-n3cccc3C2C1 (stereo unspecified) | 14 | 17 | 10 | 90 | 8.7 | 1 | 13 | 
6 | CCN1CC(=O)N2Cc3ccccc3-n3cccc3C2C1 (stereo unspecified) | 17 | 22 | 22 | 285 | 0.4 | 2.1 | 9.8 | 
7 | CC(=O)N1CC(=O)N2Cc3ccccc3-n3cccc3C2C1 (stereo unspecified) | 57 | 54 | 49 | 121 | 1 | 3.5 | 10.7 | 
8 | CC(=O)N1CCN2Cc3ccccc3-n3cccc3C2C1 (stereo unspecified) | 23 | 21 | 17 |  |  |  |  | 
9 | O=C1NCC(=O)N2Cc3ccccc3-n3cccc3C12 (stereo unspecified) | 15 | 18 | 11 | 247 | 2.5 | 5.5 | 14.7 | Writhing number (Mus musculus [11]): 12; inhibition in vivo at 10 mg/kg (Mus musculus [12]): 43%
10 | O=C1CN(Cc2ccccc2)CC2c3cccn3-c3ccccc3CN12 (stereo unspecified) | 41 | 45 | 31 |  |  |  |  | 
11 | C=CCN1CCN2Cc3ccccc3-n3cccc3C2C1 (stereo unspecified) | 16 | 16 | 14 |  |  |  |  | 
12 | O=C1CC2c3cccn3-c3ccccc3CN2C(=O)CN1 (stereo unspecified) | 27 | 35 | 27 | 173 | 0.6 | 2.3 | 17.2 | 
13 | O=C(c1ccc(Cl)cc1)N1CCN2Cc3ccccc3-n3cccc3C2C1 (stereo unspecified) | 6 | 7 | 7 |  |  |  |  | 
14 | Clc1ccc(CN2CCN3Cc4ccccc4-n4cccc4C3C2)cc1 (stereo unspecified) | 14 | 22 | 11 | 142 | 2.1 | 2 | 9.3 | 
15 | O=C1CN(Cc2ccc(Cl)cc2)CC2c3cccn3-c3ccccc3CN12 (stereo unspecified) |  |  |  |  |  |  |  | Writhing number (Mus musculus [11]): 8; inhibition in vivo at 10 mg/kg (Mus musculus [12]): 63%
16 | CCN1CCN2Cc3ccccc3-n3cccc3C2C1 (stereo unspecified) | 27 | 30 | 24 | 188 | 1.1 | 3.1 | 7.6 | 
17 | CN1CCN2c3ccccc3Cn3cccc3C2C1 (stereo unspecified) [APTAZAPINE] | 5 | 8 | 2 | 59 | 6.5 | 8.1 | 0.5 | Rotation number (Mus musculus [13]): 8; Rotation number (Mus musculus [14]): 2; Rotation number (Mus musculus [15]): 5; Rotation number (Mus musculus [16]): 3; Activity (Mus musculus [17]): 5; Time (Mus musculus [18]): 2.5 s; Rotation number (Mus musculus [19]): 12; Writhing number (Mus musculus [11]): 18; Rotation number (Mus musculus [20]): 2; inhibition in vivo at 10 mg/kg (Mus musculus [12]): 14%; Spontaneous motor activity (Mus musculus [21]): 168; Exploratory activity (Mus musculus [22]): 8.8
18 | CN(C)CCCN1c2ccccc2CCc2ccccc21 [IMIPRAMINE] | 40 | 48 | 36 |  |  |  |  | Activity (Mus musculus [2]): 4.8; Time (Mus musculus [4]): 5.7 s; Spontaneous motor activity (Mus musculus [5]): 183; inhibition in vivo at 10 mg/kg (Mus musculus [12]): 100%
